Screening data (PubChem BioAssay)
RBBP9 inhibitor – human RBBP9 hydrolase inhibition. recombinant RBBP9, FP-Rh probe fluorescence polarization. AID 1515. O75884. inhibition, % at 7.94 µM. hit rate 0.2% among 220,000;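 active = inhibition above the campaign mean of all tested compounds plus 3 SD, cut at about 14% in these data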;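 note: plate controls were DMSO wells with RBBP9 for no effect and wells lacking RBBP9 protein for full effect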
Target sequence (O75884 whole entry, looked up): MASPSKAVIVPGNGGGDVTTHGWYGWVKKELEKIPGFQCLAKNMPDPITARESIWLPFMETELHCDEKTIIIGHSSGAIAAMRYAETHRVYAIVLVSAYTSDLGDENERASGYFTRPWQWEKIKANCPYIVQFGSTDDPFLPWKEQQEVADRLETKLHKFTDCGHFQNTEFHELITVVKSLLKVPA
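Measured by – fluorescence polarization · Test system – RBBP9 protein · Input – 2.5 µM RBBP9 dispensing solution, before mixing · Measure – percent inhibition from mP, scaled between DMSO and no-protein wells · Benchmarks – DMSO-treated enzyme wells and wells lacking RBBP9 · Times – preincubation 30 min plus labeling 45 min at 25 °C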
PME-1 inh – PME-1 (human) inhibition | Q9Y570 | recombinant PME-1, FP-Rh probe fluorescence polarization | inhibition, % at 5.9 µM | hit rate 0.53% among 320,000 | AID 2130;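 active = inhibition above the campaign mean of all compounds plus 3 SD, cut at about 26% in these data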;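 note: competitive labeling of PME-1 active site by serine hydrolase directed probe; 0% = PME-1 with DMSO and 100% = wells lacking PME-1 enzyme; inhibitors block probe labeling so polarization falls and inhibition rises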
Target sequence (Q9Y570 whole entry, looked up): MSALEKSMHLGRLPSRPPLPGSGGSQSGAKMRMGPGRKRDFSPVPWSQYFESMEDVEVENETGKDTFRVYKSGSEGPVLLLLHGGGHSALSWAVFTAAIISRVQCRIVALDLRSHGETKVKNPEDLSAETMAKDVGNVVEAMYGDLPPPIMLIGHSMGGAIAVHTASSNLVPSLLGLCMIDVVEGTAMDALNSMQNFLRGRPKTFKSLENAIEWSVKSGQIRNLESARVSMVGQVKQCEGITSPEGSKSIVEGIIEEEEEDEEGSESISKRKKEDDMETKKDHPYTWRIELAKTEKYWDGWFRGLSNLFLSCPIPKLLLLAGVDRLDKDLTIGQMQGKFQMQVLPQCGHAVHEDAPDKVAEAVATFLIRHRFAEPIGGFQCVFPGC
PAD4 inh – PAD4 (human) enzyme inhibition; hit rate 0.41% among 330,000; inhibition, % at 6.36 µM; Q9UM07; AID 485272; recombinant PAD4, RCA probe fluorescence polarization;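 active = percent inhibition above a cutoff equal to the mean of all tested compounds plus 3 SD, cut at about 15% in these data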;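 note: 0% = PAD4 with RCA probe and DMSO and 100% = probe without PAD4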
Fam108B counter – counter-screen for RBBP9 inhibitors: inhibitors of mouse Fam108B. recombinant Fam108B, FP-Rh probe fluorescence polarization. inhibition, % at 9.51 µM. AID 1947. hit rate 0.33% among 300,000;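 active = inhibition above the screen mean inhibition plus 3 SD, computed separately per campaign, cut at about 18% in these data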;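 note: inhibitors lower polarization as less probe binds the enzyme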
GSTO1 inh – blocks human GSTO1 in RBBP9 counter-screen; P78417; recombinant GSTO1, activity-based probe fluorescence polarization; inhibition, % at 5.96 µM; hit rate 1.1% among 300,000; AID 1974;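 active = inhibition above the campaign mean inhibition plus 3 SD, cut at about 35% in these data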;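 note: 0% = GSTO1-1 with DMSO and 100% = wells lacking GSTO1-1 enzyme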
PRMT1 inh – blocks human protein arginine methyltransferase 1; Q99873; recombinant PRMT1, activity-based probe fluorescence polarization; inhibition, % at 2.79 µM; hit rate 1.3% among 370,000; AID 652257;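 active = inhibition above about 21% made by adding two undisclosed values, limit read from the data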
PRMT1 confirm – PRMT1 (human) inhibition, FP confirmation | AID 687036 | recombinant His-PRMT1, activity-based probe fluorescence polarization | hit rate 42% among 3,300 | shares compounds with PRMT1 inh | inhibition, % at 2.79 µM;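 active = mean inhibition across replicates above the hit cutoff derived for the earlier primary screen, cut at about 22% in these data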
* hit, by the source's call; . = no result shown. Rows were chosen to be rich in hits. Some 2.3% of all compounds tested hit in one or more screens of this group.

SMILES | RBBP9 inhibitor | PME-1 inh | PAD4 inh | Fam108B counter | GSTO1 inh | PRMT1 inh | PRMT1 confirm
O=C1CC(Sc2ncccn2)C(=O)N1c1ccccc1 (stereo not drawn) | 1 | 0 | 2 | -1 | -4 | 12 | .
O=C(CC1SC(=O)N(c2ccccc2)C1=O)Nc1ccccc1 (stereo not drawn) | -4 | -2 | -8 | 1 | -4 | 81* | 93*
Cc1cc(Br)cn2c(Cc3ccsc3)c(-c3ccco3)nc12 | . | . | . | . | . | 27* | 12
CC(=O)Nc1ccc(NC(=O)c2nc(S(=O)(=O)Cc3ccccc3)ncc2Cl)cc1 | . | -4 | 0 | -1 | -3 | 30* | 23*
Cc1cccc[n+]1CC(=O)Nc1ccc([N+](=O)[O-])cc1Cl | 3 | -1 | -2 | 2 | 1 | -1 | .
O=C(NCc1ccccn1)c1ccc2c(c1)N(Cc1ccccc1)CCS2 | -1 | 7 | 1 | 0 | 6 | 6 | .
CCOc1ccc(/C=C2/C(=O)N(c3ccc(OC)cc3)C(=S)N2CC(=O)OC)cc1OCC | 4 | 4 | 6 | -1 | -4 | 0 | .
O=C(CC(SCCO)c1ccc2c(c1)OCO2)c1cccs1 (stereo not drawn) | -5 | 6 | -3 | 2 | -16 | 30* | 32*
Cc1cccc(OCC(=O)N=Nc2c(O)[nH]c3ccc([N+](=O)[O-])cc23)c1 | -1 | -2 | -3 | -1 | 20 | -1 | .
Cc1cc(C)nc(Sc2nc(Cl)nc(N(c3ccccc3)c3ccccc3)n2)n1 | 2 | -4 | -7 | 1 | -18 | 59* | 10
CCc1ccccc1NC(=O)CNC(=O)c1cc(C2CC2)nc2c1cnn2C(C)C | . | 13 | -1 | . | . | 2 | .
O=C(/C=C/c1c(Cl)cccc1Cl)NCCc1ccccc1 | -6 | -2 | -5 | -1 | -1 | -1 | .
O=C(NCCN1C(=O)S/C(=C\c2ccc(F)cc2)C1=O)C1CCN(S(=O)(=O)c2cccs2)CC1 | -1 | -7 | 1 | -1 | -6 | 0 | .
O=C(Cc1ccccc1)NCC(=O)OCC(=O)c1ccc([N+](=O)[O-])cc1 | -1 | -3 | -3 | -3 | 14 | 76* | 67*
CC1=C(O)C(=O)C(c2c(C)cc(C)c(Br)c2C)=C(O)C1=O | . | . | . | . | . | 25* | 23*
CC[n+]1c(C)sc2c3ccsc3ccc21 | -5 | 0 | 5 | 0 | 3 | 38* | 64*
Cc1ccc(NC(=O)c2cc(S(=O)(=O)NCCC3=CCCCC3)ccc2F)cc1 | -17 | -16 | 1 | -14 | -2 | -3 | .
O=S(=O)(c1ccccc1F)N1CCN(Cc2cc3c(cc2O)OCO3)CC1 | . | 7 | -3 | . | . | 25* | 12
Cc1cc(C)c2c(=O)n(CC(=O)Nc3cccc(F)c3)sc2n1 | 0 | 2 | 5 | 4 | 7 | 90* | 84*
NC(=O)c1c(NC(=O)C2CCCO2)sc2c1CCCCC2 (stereo not drawn) | -4 | 0 | -7 | 0 | 10 | 28* | 7
O=C1CC(NCc2ccc3c(c2)OCO3)C(=O)N1CCc1ccccc1 (stereo not drawn) | 1 | -5 | 0 | 1 | 2 | 44* | 15
CCOCCn1cnc2sc(C(=O)NCC(=O)OCC)c(C)c2c1=O | -12 | -2 | -2 | 0 | 0 | 0 | .
CC1(C)CC(=O)C2=C(C1)OC(N)=C(C#N)[C@@H]2c1ccccc1[N+](=O)[O-] | 4 | 7 | 2 | 2 | 6 | 44* | 0
O=C1C=C(Nc2ccccc2)c2ccccc2C1=O | -2 | . | . | . | . | 6 | .
CC(=O)NC1C(=O)N=C(SCC(=O)NCc2ccccc2)NC1=O (stereo not drawn) | -6 | 0 | 2 | 2 | 11 | 40* | 8
SMILES | RBBP9 inhibitor | PME-1 inh | PAD4 inh | Fam108B counter | GSTO1 inh | PRMT1 inh | PRMT1 confirm
C=C(CN(C)C)C(=O)c1cc(OC)c(OC)cc1OC | . | . | . | . | . | 4 | .
CC12CCC(=O)N1C(C(=O)NNC(=O)COc1ccccc1F)CS2 (stereo not drawn) | . | -5 | 2 | . | . | 1 | .
CCC(CC)c1nnc(NC(=O)C2CSC3(C)CCC(=O)N23)s1 (stereo not drawn) | . | 0 | -4 | -1 | -2 | 7 | .
Cc1oc(-c2ccc3c(c2)OCCO3)cc1C(=O)NCC(=O)O | -10 | 3 | 0 | 6 | 7 | 1 | .
CC1(C)Cc2c(c(N3CCOCC3)nc3sc(C(N)=O)c(N)c23)CO1 | 1 | 4 | -4 | -5 | 0 | 37* | 7
N#Cc1nccnc1S(=O)(=O)c1cccs1 | -1 | -4 | 3 | -5 | -20 | 84* | 82*
CC(=O)Nc1ccc(S(=O)(=O)Nc2nc3ccccc3nc2Sc2nncn2C)cc1 | -5 | -1 | 0 | -1 | 6 | 25* | 5
Cc1ccc(/C=[N+](\[O-])c2ccccc2C)o1 | . | 3 | 2 | 5 | 4 | 30* | -3
CSc1nc(C)c(C(=O)Nc2ccccc2)c(-c2ccco2)c1C#N | 2 | -3 | 1 | 2 | 2 | 0 | .
Oc1ccc2ccccc2c1C=Nn1c(-c2n[nH]c3c2CCC3)n[nH]c1=S | . | . | . | . | . | 32* | 6
c1ccc(CCc2nn3c(-c4ccncc4)nnc3s2)cc1 | -3 | 0 | 2 | -4 | 7 | -3 | .
COc1ccc(CNC(=O)c2ccc(-c3ccccc3)cc2)cc1 | -7 | -6 | -3 | 3 | -1 | -2 | .
Cc1ccc(S(=O)(=O)Nn2cnnc2)cc1 | 0 | -5 | -3 | 4 | -1 | 0 | .
Cc1ccc(S(=O)(=O)N2CCN(C(=O)CN3CCN(c4ccc(O)cc4)CC3)CC2)cc1 | . | . | . | . | . | 34* | 7
CN(CC(=O)Nc1ccc(Cl)cc1)c1ccc(S(=O)(=O)N2CCCCC2)cc1[N+](=O)[O-] | -9 | -23 | -1 | -10 | -4 | 3 | .
CCc1cc2c(nc1CC)CCCN2S(=O)(=O)c1ccc(C#N)cc1 | . | . | . | . | . | 59* | 52*
CN(C(=O)NC1CCCCC1)[C@H]1C[C@H]2c3[nH]c4ccccc4c3CCN2C(=O)[C@H]1CO | . | . | . | . | . | 33* | 1
CCCc1cc(CN2CCOCC2)c(O)c(CN2CCOCC2)c1O | . | . | . | . | . | 64* | 64*
S=C1NC2=C(CCC/C2=C\c2ccccc2)C(c2ccccc2)N1 (stereo not drawn) | 0 | -6 | -6 | -6 | -1 | 43* | 32*
CCC(NS(=O)(=O)c1ccc(C)cc1)C(=O)N1CCN(c2ccccn2)CC1 (stereo not drawn) | 1 | 3 | 2 | 2 | 1 | -5 | .
